Data reported in ChEMBL document CHEMBL1155564, “New antimicrobial flavanones from Physena madagascariensis” (2000).

Columns and labels:
Type in all cases: functional
Details in all cases: read-out: MEC
Staphylococcus aureus = assay: Antimicrobial activity against Staphylococcus aureus after 16 hrs by microtiter plate assay
Procedure, shortened: (§1)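 Broth microdilution in YPAD medium (1% yeast extract, 2% peptone, 2% dextrose, 40 μg/mL adenine). Wells were scored visually after 16 h. Clear wells were plated on YPAD agar for 16 h at room temperature; regrowth meant bacteriostatic, none meant bactericidal.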

[1] = tested on: Staphylococcus epidermidis; assay: Antimicrobial activity against Staphylococcus epidermidis after 16 hrs by microtiter plate assay; procedure, shortened: as §1
Salmonella enterica = assay: Antimicrobial activity against Salmonella enterica after 16 hrs by microtiter plate assay; procedure, shortened: as §1
Shigella sonnei = assay: Antimicrobial activity against Shigella sonnei after 16 hrs by microtiter plate assay by microtiter plate assay; procedure, shortened: as §1
Escherichia coli = assay: Antimicrobial activity against Escherichia coli after 16 hrs by microtiter plate assay; procedure, shortened: as §1
Klebsiella aerogenes = assay: Antimicrobial activity against Enterobacter aerogenes after 16 hrs by microtiter plate assay; procedure, shortened: as §1
Listeria monocytogenes = assay: Antimicrobial activity against Listeria monocytogenes after 16 hrs by microtiter plate assay; procedure, shortened: as §1
Enterococcus = assay: Antimicrobial activity against Enterococcus after 16 hrs by microtiter plate assay; procedure, shortened: as §1

**Q.** How did the minimal effective concentration (Staphylococcus aureus) turn out when `C=C(C)CC[C@H](Cc1c(O)cc(O)c2c1O[C@H](c1ccc(O)cc1)CC2=O)C(=C)C` [REMANGIFLAVANONE A] was run?
**A.** Its minimal effective concentration is 3.75 µg/mL.

**Q.** And the minimal effective concentration [1]?
**A.** Its minimal effective concentration is 1.8 µg/mL.

**Q.** And the minimal effective concentration (Salmonella enterica)?
**A.** Its minimal effective concentration is 125 µg/mL.

**Q.** What about the minimal effective concentration (Shigella sonnei) of the same molecule?
**A.** The minimal effective concentration was 125 µg/mL.

**Q.** What about the minimal effective concentration (Escherichia coli) of the same molecule?
**A.** The minimal effective concentration was 125 µg/mL.

**Q.** What about the minimal effective concentration (Klebsiella aerogenes) of the same molecule?
**A.** The minimal effective concentration was 125 µg/mL.

**Q.** And the minimal effective concentration (Listeria monocytogenes)?
**A.** Its minimal effective concentration is 125 µg/mL.

**Q.** What about the minimal effective concentration (Enterococcus) of the same molecule?
**A.** Its minimal effective concentration is 7.5 µg/mL.

**Q.** How did the minimal effective concentration (Staphylococcus aureus) turn out when `C=C(C)CC[C@H](Cc1c(O)cc(O)c2c1O[C@H](c1ccc(O)cc1O)CC2=O)C(=C)C` [REMANGIFLAVANONE B] was run?
**A.** Its minimal effective concentration is 1.8 µg/mL.

**Q.** What about the minimal effective concentration [1] of the same molecule?
**A.** Its minimal effective concentration is 1.8 µg/mL.

**Q.** What about the minimal effective concentration (Salmonella enterica) of the same molecule?
**A.** The minimal effective concentration was 125 µg/mL.

**Q.** What about the minimal effective concentration (Shigella sonnei) of the same molecule?
**A.** The minimal effective concentration was 125 µg/mL.

**Q.** What about the minimal effective concentration (Escherichia coli) of the same molecule?
**A.** The minimal effective concentration was 125 µg/mL.

**Q.** What about the minimal effective concentration (Klebsiella aerogenes) of the same molecule?
**A.** Its minimal effective concentration is 125 µg/mL.

**Q.** And the minimal effective concentration (Listeria monocytogenes)?
**A.** The minimal effective concentration was 1.8 µg/mL.

**Q.** What about the minimal effective concentration (Enterococcus) of the same molecule?
**A.** The minimal effective concentration was 7.5 µg/mL.
